Experimental data: publication PMC6263152 (Journal of medicinal chemistry, 2018)

What was measured:
[1] = system: PC3-PIP (PSMA+) and PC3 (PSMA−) cell containing tissue; assay: PET/CT imaging in mice bearing PC3 and PC3-PIP cells; type: in vivo, C57BL/6 mice
Summary of the method: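 Male C57BL/6 mice received s.c. 3 × 10^6 (18 mg) PC3 cells in the left flank and PC3-PIP cells in the right flank (n = 6); mice without cells served as controls (n = 5). 15 min later, [18F]-labelled test compound (80 μCi, 2.5 nmol, 100 μL) was given i.v. by tail vein. A 10 min CT then a 15 min PET scan were acquired at 2 and 6 h, shown as maximum intensity projections.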

[2] = Optical properties in 1× PBS; type: physicochemical; settings: pH 7.5
Defluoridation stability = type: in vitro ADME
[3] = system: PC3-PIP (PSMA+) vs PC3 (PSMA−) cell containing myocutaneous tissue; assay: Ex vivo γ-scintillated biodistribution in mice bearing PC3 and PC3-PIP cells; set-up: species or system C57BL/6 mice; settings: 2 h after iv injection, γ-scintillation of excised tissue
Summary of the method: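 Male C57BL/6 mice, 5–6 weeks old, 20–25 g (n = 6), were given 3 × 10^6 (18 mg) PC3 cells s.c. in the left flank and PC3-PIP cells in the right flank. After 15 min, radiotracer (100 μL, 80 μCi, 25 μM; 2.5 nmol) went i.v. via the tail vein. Mice were killed by cervical dislocation at 2 h. Organs and flank myocutaneous tissue were weighed and γ-counted as %ID per gram, mean ± SEM.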

PC3 (PSMA−) cells = assay: FACS flow cytometry nonspecific binding control, PC3 cells
Summary of the method: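 PSMA− PC3 cells (luciferase/GFP-expressing) were incubated with 0.1–100 nM test compound for 1 h at 37 °C. Cell-bound fluorescence was read by flow cytometry in the Cy3 channel (488 nm, 22 mW excitation; 620/30 emission filter). Curves were fitted with a two-parameter exponential function. Flow experiments were run in duplicate.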

For `CC1(C)C(/C=C/C=C2\N(CCCCCC(=O)NCCCC[C@H](NC(=O)N[C@H](CCC(=O)O)C(=O)O)C(=O)O)c3ccc(S(=O)(=O)O)cc3C2(C)C)=[N+](CCCCCC(=O)NCCCCn2cc(C[N+](C)(C)C[B-](F)(F)F)nn2)c2ccc(S(=O)(=O)O)cc21` [[^19F]-4, ((((1-(4-(6-(2-((E)-3-((Z)-1-(6-(((S)-5-Carboxy-5-(3-((R)-1,3-dicarboxypropyl)ureido)pentyl)amino)-6-oxohexyl)-3,3-dimethyl-5-sulfoindolin-2-ylidene)prop-1-en-1-yl)-3,3-dimethyl-5-sulfo-3H-indol-1-ium-1-yl)hexanamido)butyl)-1H-1,2,3-triazol-4-yl)methyl)dimethylammonio)methyl) Trifluoroborate], the “Liberation of [18F]-fluoride ion (defluoridation) in vivo” value [1] was “not observed”, the Extinction coefficient ([2]; 1 mM PBS) was 159 000 M^−1 cm^−1 and the “Quantum yield φ” value [2] was 0.06. For the same compound, the Defluoridation (Defluoridation stability; 7 days room temperature incubation with fetal bovine serum) was “Less than 1%”, the “Chemical decomposition (defluoridation)” value (Defluoridation stability; physiological conditions) was “not observed” and the “Activity in PC3-PIP (PSMA+) vs PC3 (PSMA−) containing myocutaneous tissue” value [3] was 175 fold. The “Nonspecific binding to PC3” value (PC3 (PSMA−) cells) was “not observed”.
